Source: ChEMBL document CHEMBL1123585, “Differential effects of N-terminal modifications on the biological potencies of growth hormone releasing factor analogues with varying chain lengths” (1987)
Values joined by “and” are separate entries in the source; they are usually repeats but may differ in a detail not shown here. Equal values may be shown once.

Tests used:
[1] = molecular target: T1, Growth hormone-releasing hormone receptor (Rattus norvegicus) (UniProt Q02644); assay: Tested for the potency of growth hormone (GRF) on subcutaneous administration in anesthetized male Charles River rats; assay type: functional, organism-based
T1 sequence (whole entry): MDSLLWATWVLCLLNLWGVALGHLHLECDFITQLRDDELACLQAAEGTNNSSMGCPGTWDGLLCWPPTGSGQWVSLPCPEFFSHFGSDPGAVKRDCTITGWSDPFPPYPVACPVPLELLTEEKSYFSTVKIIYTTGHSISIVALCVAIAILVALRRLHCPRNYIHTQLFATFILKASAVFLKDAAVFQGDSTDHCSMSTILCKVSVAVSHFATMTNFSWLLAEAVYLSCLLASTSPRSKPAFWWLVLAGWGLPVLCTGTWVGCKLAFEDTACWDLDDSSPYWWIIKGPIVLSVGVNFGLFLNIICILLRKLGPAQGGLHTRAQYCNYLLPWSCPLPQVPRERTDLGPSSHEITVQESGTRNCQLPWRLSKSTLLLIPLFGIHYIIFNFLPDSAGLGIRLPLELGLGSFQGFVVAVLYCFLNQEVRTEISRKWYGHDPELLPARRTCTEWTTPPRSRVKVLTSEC
Method in brief: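 Pentobarbital-anesthetized male rats (175-275 g), six to nine per group, received two subcutaneous doses of analogue or of reference GRF(1-29)NH2, in 0.5 mL, 30 min after anesthesia. Plasma GH measured by RIA 15 min later. Potency with 95% confidence limits calculated from a four-point assay design by the Pugsley method.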

[2] = molecular target: T1, Growth hormone-releasing hormone receptor (Rattus norvegicus); assay: Effect on growth hormone release(GRF) was determined in nembutal-anesthetized rat, at dose of 10 ug/100 g body weight.; assay type: functional
Method in brief: (§1)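 Male Charles River rats (175-275 g), anesthetized with sodium pentobarbital 6 mg/100 g body weight. Six to nine per group. Peptide or saline given subcutaneously in 0.5 mL, 30 min after anesthetic. Jugular vein blood taken 15 min post-injection. Plasma GH measured by radioimmunoassay and reported as ng/mL, mean ± SEM.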

[3] = molecular target: T1, Growth hormone-releasing hormone receptor (Rattus norvegicus); assay: Effect on growth hormone release(GRF) was determined in nembutal-anesthetized rat, at dose of 100 ug/100 g body weight.; assay type: functional; method in brief: as §1
Rattus norvegicus [4] = organism: Rattus norvegicus; assay: In vitro rat pituitary cell growth hormone response to the compound was obtained; assay type: functional, Pituitary gland cell
Rattus norvegicus [5] = assay: Effect on growth hormone release(GRF) was determined in nembutal-anesthetized rat, at dose of 40 ug/100 g body weight.; assay type: functional, organism-based; method in brief: as §1
[6] = molecular target: T1, Growth hormone-releasing hormone receptor (Rattus norvegicus); assay: In vitro rat pituitary cell growth hormone response was obtained; assay type: functional, cell-based; conditions: Pituitary gland cell
Rattus norvegicus [7] = assay: Effect on growth hormone release(GRF) was determined in nembutal-anesthetized rat, at dose of 50 ug/100 g body weight.; assay type: functional, organism-based; method in brief: as §1
Rattus norvegicus [8] = assay: Effect on growth hormone release(GRF) was determined in nembutal-anesthetized rat, at dose of 20 ug/100 g body weight.; assay type: functional, organism-based; method in brief: as §1

Compound | Potency [1] [%] | Plasma GH release [2] | Plasma GH release [3] [ng/mL] | other results
Ac-YADAIFTNSYRKVLGQLSARKLLQ-NH2 | < 5 | 396 ng/mL | 664 | –
CC[C@H](C)[C@H](NC(=O)[C@H](C)NC(=O)[C@H](CC(=O)O)NC(=O)[C@@H](C)N(C)C(=O)[C@@H](N)Cc1ccc(O)cc1)C(=O)N[C@@H](Cc1ccccc1)C(=O)N[C@H](C(=O)N[C@H](CC(N)=O)C(=O)N[C@@H](CO)C(=O)N[C@@H](Cc1ccc(O)cc1)C(=O)N[C@@H](CCCN=C(N)N)C(=O)N[C@@H](CCCCN)C(=O)N[C@H](C(=O)N[C@@H](CC(C)C)C(=O)NCC(=O)N[C@@H](CCC(N)=O)C(=O)N[C@@H](CC(C)C)C(=O)N[C@@H](CO)C(=O)N[C@@H](C)C(=O)N[C@@H](CCCN=C(N)N)C(=O)N[C@@H](CCCCN)C(=O)N[C@@H](CC(C)C)C(N)=O)C(C)C)[C@@H](C)O | < 5 | 512 ng/mL | 385 | –
CC[C@H](C)[C@H](NC(=O)[C@H](C)NC(=O)[C@H](CC(=O)O)NC(=O)[C@H](C)NC(=O)[C@@H](N)Cc1ccc(O)cc1)C(=O)N[C@@H](Cc1ccccc1)C(=O)N[C@H](C(=O)N[C@@H](CC(N)=O)C(=O)N[C@@H](CO)C(=O)N[C@@H](Cc1ccc(O)cc1)C(=O)N[C@@H](CCCN=C(N)N)C(=O)N[C@@H](CCCCN)C(=O)N[C@H](C(=O)N[C@@H](CC(C)C)C(=O)NCC(=O)N[C@@H](CCC(N)=O)C(=O)N[C@@H](CC(C)C)C(=O)N[C@@H](CO)C(=O)N[C@@H](C)C(=O)N[C@@H](CCCN=C(N)N)C(=O)N[C@@H](CCCCN)C(=O)N[C@@H](CC(C)C)C(=O)N[C@@H](CC(C)C)C(=O)N[C@@H](CCCN=C(N)N)C(N)=O)C(C)C)[C@@H](C)O | < 1 | – | 406 | Plasma GH release (Rattus norvegicus [5]): 392 ng/mL
CC[C@H](C)[C@H](NC(=O)[C@H](C)NC(=O)[C@H](CC(=O)O)NC(=O)[C@@H](C)NC(=O)[C@@H](N)Cc1ccc(O)cc1)C(=O)N[C@@H](Cc1ccccc1)C(=O)N[C@H](C(=O)N[C@H](CC(N)=O)C(=O)N[C@@H](CO)C(=O)N[C@@H](Cc1ccc(O)cc1)C(=O)N[C@@H](CCCN=C(N)N)C(=O)N[C@@H](CCCCN)C(=O)N[C@H](C(=O)N[C@@H](CC(C)C)C(=O)NCC(=O)N[C@@H](CCC(N)=O)C(=O)N[C@@H](CC(C)C)C(=O)N[C@@H](CO)C(=O)N[C@@H](C)C(=O)N[C@@H](CCCN=C(N)N)C(=O)N[C@@H](CCCCN)C(=O)N[C@@H](CC(C)C)C(N)=O)C(C)C)[C@@H](C)O | < 5 | 417 ng/mL and 305 ng/mL | – | –
CC[C@H](C)[C@H](NC(=O)[C@H](C)NC(=O)[C@@H](CC(=O)O)NC(=O)[C@@H](C)NC(=O)[C@@H](N)Cc1ccc(O)cc1)C(=O)N[C@@H](Cc1ccccc1)C(=O)N[C@H](C(=O)N[C@H](CC(N)=O)C(=O)N[C@@H](CO)C(=O)N[C@@H](Cc1ccc(O)cc1)C(=O)N[C@@H](CCCN=C(N)N)C(=O)N[C@@H](CCCCN)C(=O)N[C@H](C(=O)N[C@@H](CC(C)C)C(=O)NCC(=O)N[C@@H](CCC(N)=O)C(=O)N[C@@H](CC(C)C)C(=O)N[C@@H](CO)C(=O)N[C@@H](C)C(=O)N[C@@H](CCCN=C(N)N)C(=O)N[C@@H](CCCCN)C(=O)N[C@@H](CC(C)C)C(N)=O)C(C)C)[C@@H](C)O | < 5 | 314 ng/mL | 340 | –
CC[C@H](C)[C@H](NC(=O)[C@H](C)NC(=O)[C@H](CC(=O)O)NC(=O)[C@H](C)NC(=O)[C@@H](N)Cc1ccc(O)cc1)C(=O)N[C@@H](Cc1ccccc1)C(=O)N[C@H](C(=O)N[C@H](CC(N)=O)C(=O)N[C@@H](CO)C(=O)N[C@@H](Cc1ccc(O)cc1)C(=O)N[C@@H](CCCN=C(N)N)C(=O)N[C@@H](CCCCN)C(=O)N[C@H](C(=O)N[C@@H](CC(C)C)C(=O)NCC(=O)N[C@@H](CCC(N)=O)C(=O)N[C@@H](CC(C)C)C(=O)N[C@@H](CO)C(=O)N[C@@H](C)C(=O)N[C@@H](CCCN=C(N)N)C(=O)N[C@@H](CCCCN)C(=O)N[C@@H](CC(C)C)C(=O)N[C@@H](CC(C)C)C(=O)N[C@@H](CCC(N)=O)C(=O)N[C@@H](CC(=O)O)C(=O)N[C@H](C(=O)N[C@@H](CCSC)C(=O)N[C@@H](CO)C(=O)N[C@@H](CCCN=C(N)N)C(N)=O)[C@@H](C)CC)C(C)C)[C@@H](C)O | 220 | – | – | –
CC[C@H](C)[C@H](NC(=O)C(CC(=O)O)NC(=O)[C@H](CCC(N)=O)NC(=O)[C@H](CC(C)C)NC(=O)[C@H](CC(C)C)NC(=O)[C@H](CCCCN)NC(=O)[C@H](CCCN=C(N)N)NC(=O)[C@H](C)NC(=O)[C@H](CO)NC(=O)[C@H](CC(C)C)NC(=O)[C@H](CCC(N)=O)NC(=O)CNC(=O)[C@H](CC(C)C)NC(=O)[C@@H](NC(=O)[C@H](CCCCN)NC(=O)[C@H](CCCN=C(N)N)NC(=O)[C@H](Cc1ccc(O)cc1)NC(=O)[C@H](CO)NC(=O)[C@H](CC(N)=O)NC(=O)[C@@H](NC(=O)[C@H](Cc1ccccc1)NC(=O)[C@@H](NC(=O)[C@H](C)NC(=O)C(CC(=O)O)NC(=O)[C@@H](C)NC(=O)[C@@H](N)Cc1ccc(O)cc1)[C@@H](C)CC)[C@@H](C)O)C(C)C)C(=O)N[C@@H](CCSC)C(=O)N[C@@H](CO)C(=O)N[C@@H](CCCN=C(N)N)C(N)=O (stereo in doubt) | 670 | – | – | Potency (Rattus norvegicus [4]): 150%
CC[C@H](C)[C@H](NC(=O)[C@H](C)NC(=O)[C@@H](CC(=O)O)NC(=O)[C@H](C)NC(=O)[C@@H](N)Cc1ccc(O)cc1)C(=O)N[C@@H](Cc1ccccc1)C(=O)N[C@H](C(=O)N[C@H](CC(N)=O)C(=O)N[C@@H](CO)C(=O)N[C@@H](Cc1ccc(O)cc1)C(=O)N[C@@H](CCCN=C(N)N)C(=O)N[C@@H](CCCCN)C(=O)N[C@H](C(=O)N[C@@H](CC(C)C)C(=O)NCC(=O)N[C@@H](CCC(N)=O)C(=O)N[C@@H](CC(C)C)C(=O)N[C@@H](CO)C(=O)N[C@@H](C)C(=O)N[C@@H](CCCN=C(N)N)C(=O)N[C@@H](CCCCN)C(=O)N[C@@H](CC(C)C)C(N)=O)C(C)C)[C@@H](C)O | < 5 | 498 ng/mL | 401 | –

Now from value to compound, other results behind:

Potency [1] [%] | Plasma GH release [2] | Plasma GH release [3] [ng/mL] | Compound | other results
1200 | – | – | CC[C@H](C)[C@H](NC(=O)[C@H](C)NC(=O)[C@H](CC(=O)O)NC(=O)[C@H](C)NC(=O)[C@H](Cc1ccc(O)cc1)NC(C)=O)C(=O)N[C@@H](Cc1ccccc1)C(=O)N[C@H](C(=O)N[C@@H](CC(N)=O)C(=O)N[C@@H](CO)C(=O)N[C@@H](Cc1ccc(O)cc1)C(=O)N[C@@H](CCCN=C(N)N)C(=O)N[C@@H](CCCCN)C(=O)N[C@H](C(=O)N[C@@H](CC(C)C)C(=O)NCC(=O)N[C@@H](CCC(N)=O)C(=O)N[C@@H](CC(C)C)C(=O)N[C@@H](CO)C(=O)N[C@@H](C)C(=O)N[C@@H](CCCN=C(N)N)C(=O)N[C@@H](CCCCN)C(=O)N[C@@H](CC(C)C)C(=O)N[C@@H](CC(C)C)C(=O)N[C@@H](CCC(N)=O)C(=O)N[C@@H](CC(=O)O)C(=O)N[C@H](C(=O)N[C@@H](CCSC)C(=O)N[C@@H](CO)C(=O)N[C@@H](CCCN=C(N)N)C(N)=O)[C@@H](C)CC)C(C)C)[C@@H](C)O | Potency (Rattus norvegicus [4]): 240%
< 5 | 358 ng/mL | 719 | Ac-HADAIFTNSYRKVLGQLSARKLLQ-NH2 | –
< 1 | – | – | CC[C@H](C)[C@H](NC(=O)[C@H](C)NC(=O)[C@H](CC(=O)O)NC(=O)[C@H](C)NC(=O)[C@@H](N)Cc1ccc(O)cc1)C(=O)N[C@@H](Cc1ccccc1)C(=O)N[C@H](C(=O)N[C@@H](CC(N)=O)C(=O)N[C@@H](CO)C(=O)N[C@@H](Cc1ccc(O)cc1)C(=O)N[C@@H](CCCN=C(N)N)C(=O)N[C@@H](CCCCN)C(=O)N[C@H](C(=O)N[C@@H](CC(C)C)C(=O)NCC(=O)N[C@@H](CCC(N)=O)C(=O)N[C@@H](CC(C)C)C(=O)N[C@@H](CO)C(=O)N[C@@H](C)C(=O)N[C@@H](CCCN=C(N)N)C(=O)N[C@@H](CCCCN)C(=O)N[C@@H](CC(C)C)C(=O)N[C@@H](CC(C)C)C(=O)N[C@@H](CCC(N)=O)C(N)=O)C(C)C)[C@@H](C)O | Potency [6]: 0.008%
53 | – | – | CC[C@H](C)[C@H](NC(=O)[C@H](C)NC(=O)[C@H](CC(=O)O)NC(=O)[C@H](C)NC(=O)[C@@H](N)Cc1ccc(O)cc1)C(=O)N[C@@H](Cc1ccccc1)C(=O)N[C@H](C(=O)N[C@H](CC(N)=O)C(=O)N[C@@H](CO)C(=O)N[C@@H](Cc1ccc(O)cc1)C(=O)N[C@@H](CCCN=C(N)N)C(=O)N[C@@H](CCCCN)C(=O)N[C@H](C(=O)N[C@@H](CC(C)C)C(=O)NCC(=O)N[C@@H](CCC(N)=O)C(=O)N[C@@H](CC(C)C)C(=O)N[C@@H](CO)C(=O)N[C@@H](C)C(=O)N[C@@H](CCCN=C(N)N)C(=O)N[C@@H](CCCCN)C(=O)N[C@@H](CC(C)C)C(=O)N[C@@H](CC(C)C)C(=O)N[C@@H](CCC(N)=O)C(=O)N[C@@H](CC(=O)O)C(=O)N[C@H](C(=O)N[C@@H](CC(C)C)C(N)=O)[C@@H](C)CC)C(C)C)[C@@H](C)O | Potency [6]: 25%; Plasma GH release (Rattus norvegicus [7]): 2370 ng/mL; Plasma GH release (Rattus norvegicus [8]): 1550 ng/mL
54 | – | – | Ac-YADAIFTNSYRKVLGQLSARKLLQDIL-NH2 | Plasma GH release (Rattus norvegicus [7]): 2730 ng/mL; Plasma GH release (Rattus norvegicus [8]): 1270 ng/mL
